Calls of active or inactive are those of the source.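 How the source made its calls, unless noted: active means inhibition at or above 50% at 10 µM; inactive means inhibition below 50%.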
How the values were obtained:
[1] = inhibitors of TNFa-induced NFkB p65 translocation, primary screen, imaging, HUVEC, MLSMR starter and 10KST1 sets (AID 438;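 active means inhibition above 20% together with a positive visual image hit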;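 further: compound added about 3h40 before a 20 min TNFalpha stimulation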;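 on inhibition: signal is the nuclear over cytoplasmic p65 intensity ratio per well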); conditions: HUVEC TNFa-induced p65 nuclear translocation; cell count: measured here: nuclei count (cytotoxicity indicator), at 2.08 µM; inhibition: at 2 µM, stronger effect = higher value, 0% TNFa-plus-vehicle, 100% no-TNFa wells
[2] = inhibitors of mutant huntingtin aggregation, primary screen, imaging, exon1htt(103Q)mCFP cells, high-content imaging (AID 483;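 active means visual image review flags a hit and inhibition of aggregation exceeds 20%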;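 further: compound exposure lasted 3 days before fixation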;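 on nuclei count: percent of the per-plate median nuclei count of sample wells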); conditions: exon1htt(103Q)mCFP cell line, aggregate imaging, at 2 µM; inhibition of aggregation: stronger effect = higher value; nuclei count: measured here: cell count, toxicity
[3] = inhibitors of E-selectin induction by TNFa, primary screen, imaging, HUVEC, immunofluorescence, MLSMR starter and 10KST1 sets (AID 487;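 active means visually confirmed hit in the image check and inhibition above 20%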;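 on inhibition: signal is fraction of cell area covered by stained E-selectin grains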;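 on nuclei count: 100% = median nuclei count of all wells on the same plate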); conditions: HUVEC TNFalpha-induced E-selectin immunofluorescence imaging, at 2 µM; inhibition: stronger effect = higher value; nuclei count: measured here: cell number, toxicity
[4] = target: Voltage-gated potassium channel subunit beta-2 (Rattus norvegicus) (UniProt P62483); assay: KvBeta enzyme negative modulators, primary screen, biochemical, NADPH fluorescence (AID 622;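 active means fluorescence slope higher than the sample average by over 3 SD, cut at about -0.22 in these data, passing the limit was not always enough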;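 further: slope of raw intensity against log time taken from 70 to 1610 s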); conditions: recombinant KvBeta, 4-cyanobenzaldehyde reduction, at 10 µM, stronger effect = higher value
[5] = target: Voltage-gated potassium channel subunit beta-2 (Rattus norvegicus) (UniProt P62483); assay: KvBeta positive modulators, primary screen, biochemical, NADPH fluorescence (AID 623;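 active means NADPH fluorescence slope more negative than the mean of all samples by about 3 SD, 99.7% confidence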;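 further: fluorescence intensity change per second fitted from 20 to 320 s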); conditions: Recombinant KvBeta, NADPH fluorescence decrease slope, 10 min; at 10 µM; stronger effect = lower value
[6] = target: Muscarinic acetylcholine receptor M4 (Homo sapiens) (UniProt P08173); assay: compounds altering M4/GIRK thallium flux, either direction, primary screen, M4 allosteric agonist project, cell-based, HEK293 M4/GIRK, BTC-AM (AID 625;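 active means fluorescence slope after compound addition differing from the mean of all tested samples at 99.7% confidence, mostly higher but some lower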;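 further: thallium influx through GIRK channels coupled to M4 in HEK293 cells with BTC-AM dye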); conditions: at 10 µM, actives lie on both sides
Method in brief: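 Assay system: HEK293 cells with M4 receptor and GIRK channels / Controls: carbachol and DMSO controls / Schedule: 1 h dye loading, 2 min kinetic read / Technique: kinetic fluorescence with BTC-AM dye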

[7] = inhibitors of Sendai virus-induced IRF3 signaling, primary screen, TLR/RLR signaling modifier project, cell-based, Sendai virus stimulus, luciferase, 10K MLSCN set (AID 602276); conditions: HEK293 RL24 IRF3 luciferase reporter, at 10 µM, stronger effect = higher value;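 further: firefly luciferase from ISG56 promoter only with Renilla not read in this screen; 0% = Sendai virus plus DMSO and 100% = medium plus DMSO without virus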
[8] = inhibitors of poly I:C-induced TLR3 signaling, primary screen, cell-based, poly I:C stimulus, luciferase, 10K MLSCN set (AID 602277;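 active means inhibition of the reporter signal at or above 50%; inactive means inhibition below 50%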); conditions: HEK293-TLR3 RL24 IRF3 luciferase reporter, at 10 µM, stronger effect = higher value

Chain of Muscarinic acetylcholine receptor M4 (Homo sapiens) (P08173 whole entry, looked up): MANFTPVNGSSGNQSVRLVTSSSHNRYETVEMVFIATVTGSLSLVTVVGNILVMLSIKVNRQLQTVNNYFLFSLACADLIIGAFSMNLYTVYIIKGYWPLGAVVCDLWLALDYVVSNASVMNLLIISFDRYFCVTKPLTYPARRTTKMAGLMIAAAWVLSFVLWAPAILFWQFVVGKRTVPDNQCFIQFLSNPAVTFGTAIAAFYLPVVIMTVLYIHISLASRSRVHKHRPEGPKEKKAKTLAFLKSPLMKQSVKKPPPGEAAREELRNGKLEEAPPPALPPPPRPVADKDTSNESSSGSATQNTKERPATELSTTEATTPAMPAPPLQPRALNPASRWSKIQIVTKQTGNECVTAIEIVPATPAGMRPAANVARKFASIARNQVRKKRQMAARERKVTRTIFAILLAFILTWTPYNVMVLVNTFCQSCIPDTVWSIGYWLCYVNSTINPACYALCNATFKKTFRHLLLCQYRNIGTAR
Chain of Voltage-gated potassium channel subunit beta-2 (Rattus norvegicus) (P62483 whole entry, looked up): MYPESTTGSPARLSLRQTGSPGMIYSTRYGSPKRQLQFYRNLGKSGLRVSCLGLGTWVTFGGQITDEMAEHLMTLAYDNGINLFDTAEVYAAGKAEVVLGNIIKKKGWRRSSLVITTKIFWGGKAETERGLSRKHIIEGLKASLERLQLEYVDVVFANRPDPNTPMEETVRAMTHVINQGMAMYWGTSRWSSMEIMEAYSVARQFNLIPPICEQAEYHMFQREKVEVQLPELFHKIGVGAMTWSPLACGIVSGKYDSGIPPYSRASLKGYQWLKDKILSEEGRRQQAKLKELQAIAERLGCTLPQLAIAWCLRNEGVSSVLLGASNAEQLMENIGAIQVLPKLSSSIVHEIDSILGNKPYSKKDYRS

| Structure (SMILES) | cell count [1] | inhibition [1] | inhibition of aggregation [2] | nuclei count [2] [%] | inhibition [3] | nuclei count [3] [%] | fluorescence slope [4] | NADPH fluorescence slope [5] | fluorescence slope [6] | inhibition [7] | inhibition [8] |
| --- | --- | --- | --- | --- | --- | --- | --- | --- | --- | --- | --- |
| COCCNC(=O)c1cc2c(-c3ccccc3F)nn(C)c2s1 | 401 | -5.4% (inactive) | -28.5% (inactive) | 96.8 | -12.9% (inactive) | 120 | -0.523 (inactive) | -3.7e-06 (inactive) | 0.00439 (inactive) | 12.1% (inactive) | -0.79% (inactive) |
| c1ccc(-c2cn3c4c(sc3n2)CCCC4)cc1 | 789 | -4.8% (inactive) | 40% (inactive) | 118 | -34.8% (inactive) | 116 | -0.493 (inactive) | -7.1e-06 (inactive) | 0.00593 (inactive) | 5.66% (inactive) | 71.3% (active) |
| CC(=O)C1=C(O)C(=O)N(Cc2ccco2)C1c1ccc(F)cc1 (stereo not drawn) | 381 | 4.3% (inactive) | -7.7% (inactive) | 92.3 | 21.9% (inactive) | 98 | -0.576 (inactive) | 1e-05 (inactive) | 0.00555 (inactive) | 2% (inactive) | 0.393% (inactive) |
| COc1ccc(-n2nc(C(=O)Nc3ccc4c(c3)OCO4)c3c4ccccc4n(C)c3c2=O)cc1 | 218 | 4.3% (inactive) | -21.9% (inactive) | 47.3 | -66% (inactive) | 97.1 | -0.566 (inactive) | 4e-06 (inactive) | 0.0112 (active) | 10.3% (inactive) | 24.3% (inactive) |
| O=S(=O)(Nc1cccc2ncccc12)c1cccs1 | 469 | -38% (inactive) | -0.2% (inactive) | 67.2 | 39.3% (inactive) | 23.8 | -0.486 (inactive) | 2.1e-05 (inactive) | 0.0108 (active) | -7.18% (inactive) | -3.78% (inactive) |
| O=C(CN1C(=O)c2cccc3cccc1c23)N1CCN(c2ccccc2)CC1 | 512 | -50% (inactive) | 2.8% (inactive) | 108 | -27.9% (inactive) | 101 | -0.127 (inactive) | -6.1e-06 (inactive) | 0.00738 (inactive) | -2.31% (inactive) | 2.78% (inactive) |
| COc1ccc(CC(=O)Nc2c3c(nn2-c2cccc(Cl)c2)CS(=O)(=O)C3)cc1 | 785 | -11.6% (inactive) | -2.4% (inactive) | 98.5 | -28.2% (inactive) | 107 | -0.529 (inactive) | 1.2e-05 (inactive) | 0.00322 (inactive) | 19.7% (inactive) | 20.9% (inactive) |
| NC(=O)CSc1nnc(-c2ccc(O)cc2)n1Cc1ccco1 | 371 | -0.2% (inactive) | 18.6% (inactive) | 98.1 | -112% (inactive) | 93.2 | -0.531 (inactive) | -4.4e-05 (inactive) | 0.00558 (inactive) | 11.3% (inactive) | 19.8% (inactive) |
| CCOC(=O)C1CCCN(C(=O)c2ccc3c(=O)n(CCOC)c(=S)[nH]c3c2)C1 (stereo not drawn) | 417 | 3.9% (inactive) | -2.5% (inactive) | 81.3 | 20.2% (inactive) | 91.8 | -0.386 (inactive) | -6.4e-05 (inactive) | 0.00594 (inactive) | 6.16% (inactive) | -7.26% (inactive) |
| Cc1cc(C)n2cc(CSCc3ccco3)nc2n1 | 566 | -13.6% (inactive) | 4.9% (inactive) | 89.3 | 18.2% (inactive) | 88.2 | -0.238 (inactive) | -2.7e-05 (inactive) | 0.00628 (inactive) | 11.1% (inactive) | 8.26% (inactive) |
| O=C(CCn1c(=O)c2sccc2n(CC(=O)NCc2ccco2)c1=O)NCc1ccccc1 | 331 | -2.4% (inactive) | 0% (inactive) | 100 | -60% (inactive) | 111 | -0.566 (inactive) | -8.5e-05 (inactive) | 0.00667 (inactive) | -3.97% (inactive) | -0.766% (inactive) |
| O=c1c2c3c(sc2n2cnnc2n1CCc1ccccc1)CCCC3 | 660 | -1.4% (inactive) | 3.7% (inactive) | 99.9 | -171% (inactive) | 130 | -0.543 (inactive) | -2.6e-05 (inactive) | 0.00413 (inactive) | 2.46% (inactive) | 2.39% (inactive) |
| CC(OC(=O)c1cccc(NS(C)(=O)=O)c1)C(=O)Nc1ccc(N2CCOCC2)cc1 (stereo not drawn) | 415 | -11.6% (inactive) | -32.5% (inactive) | 101 | -52.8% (inactive) | 148 | -0.559 (inactive) | -3.1e-05 (inactive) | 0.0061 (inactive) | 16.6% (inactive) | -7.05% (inactive) |
| COc1ccccc1CN1C(=O)CCC1(C)C(=O)NC1CCCCCC1 (stereo not drawn) | 452 | 5.3% (inactive) | 14.8% (inactive) | 63.8 | -184% (inactive) | 115 | -0.44 (inactive) | 0.000132 (inactive) | 0.00525 (inactive) | 0.126% (inactive) | 9.28% (inactive) |
| CC(C)(C)OC(=O)N1CCC(C(=O)N2CCCCCC2)CC1 | 383 | 4.6% (inactive) | 0.1% (inactive) | 90 | -36.8% (inactive) | 97 | -0.529 (inactive) | -8e-05 (inactive) | 0.00575 (inactive) | 7.78% (inactive) | 11.9% (inactive) |
| CCCCN(Cc1cc2cc(OC)ccc2[nH]c1=O)C(=O)COc1ccccc1 | 348 | 4.3% (inactive) | -1.9% (inactive) | 117 | -53.3% (inactive) | 125 | -0.505 (inactive) | -5e-05 (inactive) | 0.00376 (inactive) | 7.27% (inactive) | 13.1% (inactive) |
| N#Cc1nc(COc2ccccc2)oc1NCCN1CCOCC1 | 778 | 1.6% (inactive) | -34.9% (inactive) | 96.4 | -14.1% (inactive) | 102 | -0.569 (inactive) | 2.2e-05 (inactive) | 0.00627 (inactive) | 2.21% (inactive) | 2.82% (inactive) |
| Cc1cccn2c(=O)c3cc(C#N)c(=NC(=O)c4cccnc4)n(CC4CCCO4)c3nc12 (stereo not drawn) | 852 | -2.8% (inactive) | -7.5% (inactive) | 105 | -74.7% (inactive) | 107 | -0.0377 (active) | -8.2e-07 (inactive) | 0.0039 (inactive) | -14.2% (inactive) | -0.613% (inactive) |
| O=C(COc1ccc(Cl)cc1)Nc1nc(-c2cccs2)cs1 | 718 | -6.1% (inactive) | -1.6% (inactive) | 110 | -32.4% (inactive) | 114 | -0.567 (inactive) | 2.5e-05 (inactive) | 0.00605 (inactive) | 1.13% (inactive) | 0.877% (inactive) |
| Cc1ccc(-c2[nH]nc3c2C(c2ccoc2)C(C#N)=C(N)O3)cc1C (stereo not drawn) | 853 | 3.6% (inactive) | 7.7% (inactive) | 92.5 | -111% (inactive) | 126 | -0.474 (inactive) | -5.3e-05 (inactive) | 0.00509 (inactive) | 23.8% (inactive) | 16.8% (inactive) |
| CSc1ccccc1NC(=O)c1noc2c1CCC2 | 416 | 2.6% (inactive) | -0.9% (inactive) | 109 | -55.8% (inactive) | 120 | -0.593 (inactive) | -8e-06 (inactive) | 0.00589 (inactive) | -12.4% (inactive) | -50.3% (inactive) |
| Cc1nc(-c2ccc(NC(=O)c3cccs3)cc2)cs1 | 369 | -3.7% (inactive) | 20.1% (inactive) | 105 | -0.4% (inactive) | 109 | -0.427 (inactive) | -4.1e-05 (inactive) | 0.005 (inactive) | -23.5% (inactive) | -96.4% (inactive) |
| Cc1c2c(nc3nc4ccccc4n13)CC(C)(C)CC2=O | 632 | 8.2% (inactive) | -6.2% (inactive) | 109 | -63.4% (inactive) | 106 | -0.603 (inactive) | -2.5e-05 (inactive) | 0.00409 (inactive) | 16.3% (inactive) | 28.8% (inactive) |
| CCOC(=O)c1sc(NC(=O)CNC(=O)Cn2cnc3sc(C)c(C)c3c2=O)nc1C | 260 | 12.2% (inactive) | -12.7% (inactive) | 112 | -61.8% (inactive) | 109 | -0.565 (inactive) | -1.6e-06 (inactive) | 0.00606 (inactive) | 16.7% (inactive) | 24.7% (inactive) |
| Cc1ccc(S(=O)(=O)CCc2nnc(NC(=O)c3cnccn3)s2)cc1 | 578 | -46.9% (inactive) | -22.9% (inactive) | 116 | -82.9% (inactive) | 117 | -0.407 (inactive) | -8.1e-06 (inactive) | 0.00653 (inactive) | 10.8% (inactive) | 22.5% (inactive) |
| COc1ccc(-n2nnc3c(=O)n(C/C=C/c4ccccc4)cnc32)cc1 | 585 | -6.7% (inactive) | -19% (inactive) | 102 | -31.4% (inactive) | 115 | -0.218 (inactive) | -1.5e-05 (inactive) | 0.00695 (inactive) | 12.8% (inactive) | 7.09% (inactive) |
| CCc1cc2ccc(C)cc2nc1SCC(=O)N1CCN(C(=O)c2ccco2)CC1 | 431 | 4.8% (inactive) | 15.4% (inactive) | 106 | -49.1% (inactive) | 119 | -0.504 (inactive) | -0.000145 (inactive) | 0.00487 (inactive) | 11.9% (inactive) | 5.95% (inactive) |
| Cc1cccc(-n2ncc3c(NCc4ccccn4)ncnc32)c1 | 351 | -16.8% (inactive) | 4.2% (inactive) | 101 | 0.4% (inactive) | 122 | -0.592 (inactive) | -4.2e-05 (inactive) | 0.00598 (inactive) | -33.2% (inactive) | -129% (inactive) |
